From PubChem BioAssay
STAT3 activator = increases IL-6 driven STAT3 reporter signal; U3A cells, IL-6 STAT3-luciferase reporter, luminescence; 100% = signal with IL-6 EC80 alone; activation (% of control), % at 5.6 µM; 0.91% of 190,000 active; AID 871;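 active means activation above the screen-wide mean of compound activation plus 3 SD, cut at about 130% in these data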;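 further: 0% = background luminescence of wells with medium and substrate only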
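System – human U3A cells carrying STAT3-luciferase construct · Probe or stimulus – Interleukin-6, 33 ng/mL · Schedule – compound 1 h, then IL-6 6 h at 37 °C · Signal – luminescence from STAT3-driven luciferase reporter · Evaluation – percent of IL-6-only median luminescence · Benchmarks – IL-6-only high control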
FLuc act counter = affects firefly luciferase, flagging false hits in luciferase stimulation screens. P08659. ATPlite luciferase biochemical, luminescence, 10 min; 0 = ATP-free wells, 1 = DMSO control. activation factor at 10 µM. 200,000 tested, under 10 active. AID 1027;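 active means luciferase activation factor, scaled between plate controls, of at least 2 with compound at 10 µM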
Target sequence (P08659 whole entry, looked up): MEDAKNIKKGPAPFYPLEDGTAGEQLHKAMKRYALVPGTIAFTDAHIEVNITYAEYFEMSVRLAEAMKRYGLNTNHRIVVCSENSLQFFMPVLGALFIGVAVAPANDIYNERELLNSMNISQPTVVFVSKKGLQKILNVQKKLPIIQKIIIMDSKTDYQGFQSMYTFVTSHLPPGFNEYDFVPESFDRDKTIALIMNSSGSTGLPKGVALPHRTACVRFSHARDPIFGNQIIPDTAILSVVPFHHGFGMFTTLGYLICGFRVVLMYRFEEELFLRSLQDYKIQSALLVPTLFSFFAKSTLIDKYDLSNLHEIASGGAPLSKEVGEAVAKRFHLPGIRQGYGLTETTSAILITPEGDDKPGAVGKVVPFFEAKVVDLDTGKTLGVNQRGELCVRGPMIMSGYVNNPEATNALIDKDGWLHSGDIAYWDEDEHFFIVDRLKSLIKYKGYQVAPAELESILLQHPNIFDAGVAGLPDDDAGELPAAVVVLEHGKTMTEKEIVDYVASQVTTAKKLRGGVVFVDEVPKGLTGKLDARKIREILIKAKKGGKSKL
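System: Luciferase/luciferin detection reagent, cell-free biochemical luciferase assay | Medium: PBS buffer for ATP | Dosing: Test compounds dosed from 2 mM stocks in 100% DMSO | Timing: 10 min at ambient temperature | Signal: Luminescence measurement of luciferase light output | Evaluation: Luciferase activation, seen as luminescence increase over controls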
STAT3 inh = reduces IL-6 driven STAT3 reporter signal; inhibition, % at 5.5 µM; U3A cells, IL-6 STAT3-luciferase reporter, luminescence; host cell line lacks STAT1; 0.89% of 190,000 active;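 active means inhibition above the mean inhibition across all screened compounds plus 3 SD, cut at about 44% in these data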;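 further: 0% = DMSO only wells and 100% = 100 µM nifuroxazide control wells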
STAT1 act = increases IFN-gamma driven STAT1 reporter signal | NIH 3T3 STAT1-luciferase reporter, luminescence; 100% = IFN-gamma alone, no compound | activation (% of control), % at 5.5 µM | 2.6% of 200,000 active;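 active means activation above the screen-wide mean activation plus 3 SD, cut at about 130% in these data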;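 further: raw ratio to IFN-gamma control signal so 100% means no change and 0% no light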
FLuc inhib CS = Photinus pyralis luciferase inhibition counter-screen; ATPLite firefly luciferase biochemical luminescence, 10 min; inhibition, % at 10 µM; 1.5% of 200,000 active; AID 1006;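 active means inhibition above about 50% when tested at 10 µM, limit read from the data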
STAT1 inh = reduces IFN-gamma driven STAT1 reporter signal | inhibition, % at 5.5 µM | NIH 3T3 STAT1-luciferase reporter, luminescence | AID 920 | 0.35% of 200,000 active;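 active means inhibition above a set limit, the mean inhibition across all tested compounds plus 3 SD, cut at about 34% in these data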;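 further: 0% = IFN-gamma with DMSO and 100% = IFN-gamma with 300 µM nifuroxazide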
STAT1 act conf = STAT1 activation, confirmation assay; AID 1262; 97% of 1,200 active; shares compounds with STAT1 act; activation (% of control), % at 5.7 µM; NIH 3T3 STAT1-luciferase reporter, IFN-gamma potentiation, luminescence; 100% = IFN-gamma EC80 alone, no compound;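 active means activation above a set limit carried over from the earlier primary STAT1 screen, cut at about 140% in these data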;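 further: simple ratio to median IFN-gamma plus DMSO wells so 0% means no light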
NFkB act STAT1ct = NF-kappaB activation in STAT1 activator counter-screen; shares compounds with STAT1 act; HEK293T NF-kB luciferase reporter, TNF-alpha stimulated, luminescence; 100% = TNF-alpha with vehicle only; activation (% of control), % at 5.7 µM; 43% of 1,200 active; AID 1306;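 active means activation above the mean of solvent-only control wells plus 3 SD, set per campaign, cut at about 130% in these data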;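 further: TNF-alpha given at a submaximal dose yielding about 80% of full reporter signal; values are well signal over median control so 100% means no change and 0% no light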
STAT3 act 2 = counter-screen for STAT1 activators: human STAT3 activation; activation (% of control), % at 5.7 µM; shares compounds with STAT1 act; U3A cells STAT3-luciferase reporter, IL-6, luminescence; cells lack STAT1; 100 = IL-6 alone, no compound effect; 46% of 1,200 active;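 active means activation above the solvent-only control well mean plus 3 SD, set per plate batch, cut at about 110% in these data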;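 further: 0% = no luminescence and 100% = median IL-6 plus DMSO wells; higher means more STAT3 reporter activation so hits are non-selective activators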
Starred values were filed as active, the others as inactive; . = not tested or not shown. Hits are enriched below; roughly 4.9% of the tested compounds scored in any of these assays.

SMILES | STAT3 activator | FLuc act counter | STAT3 inh | STAT1 act | FLuc inhib CS | STAT1 inh | STAT1 act conf | NFkB act STAT1ct | STAT3 act 2
N/C(=N\OC(=O)c1ccc2ccccc2c1)c1ccc(Br)cc1 | 97 | 1 | 4 | 105 | -1 | -6 | . | . | .
Cc1cc(C(=O)CSc2ncccn2)c(C)n1-c1cccc(F)c1 | 113 | 0.5 | -14 | 172* | 54* | -81 | 191* | 126 | 111*
c1ccc(-c2cc3nccc(-c4ccccn4)n3n2)cc1 | 108 | 0.9 | -3 | 160* | 14 | -67 | 188* | 135* | 117*
Cc1cc(C)nc(N/N=C/c2sccc2C)n1 | 99 | 0.9 | 10 | 115 | 11 | -16 | . | . | .
Cc1ncsc1C(=O)Nc1nc2c(s1)CC(C)CC2 (stereo not given) | 82 | 0.4 | 23 | 152* | 58* | -57 | 179* | 123 | 100
Nc1nc(-c2ccccc2)nc2sc3c(c12)CCCC3 | 105 | 0.1 | -9 | 191* | 85* | -102 | 249* | 136* | 139*
Cn1c(=O)c2c(=O)cc(NNC(=O)CC#N)[nH]c2n(C)c1=O | 96 | 1.1 | 9 | 104 | -8 | -4 | . | . | .
Cc1cc(NS(=O)(=O)c2ccc(NC(=O)c3cc4cc(Br)ccc4oc3=O)cc2)no1 | 100 | 1 | 1 | 108 | -4 | -8 | . | . | .
O=C(c1cnccn1)N1CCc2c([nH]c3ccccc23)C1c1cccc(Cl)c1 (stereo not given) | 132 | 1 | -32 | 95 | -4 | 4 | . | . | .
COc1ccc(-c2cc(=NC(CC(C)C)C(=O)O)c3cc(C)ccc3o2)cc1 (stereo not given) | 90 | 0.9 | 16 | 156* | 11 | -63 | 144* | 136* | 108
O=C(COC(=O)C12CC3CC(CC(C3)C1)C2)Nc1ccc([N+](=O)[O-])cc1Cl | 103 | 1.1 | -3 | 95 | -8 | 6 | . | . | .
COc1ccc(NC(=O)Nc2ccccc2F)cc1Cl | 99 | 0.9 | 6 | 165* | 13 | -76 | 200* | 131 | 108
COCC(C)Nc1ncnc2c1cnn2-c1ccc(Cl)cc1 (stereo not given) | 86 | 0.7 | 24 | 163* | 33 | -69 | 235* | 141* | 106
CC1CCc2c(sc(NC(=O)COC(=O)c3ccc(O)cc3)c2C#N)C1 (stereo not given) | 111 | 1.1 | -4 | 107 | -6 | -7 | . | . | .
O=C(NCCC1=CCCCC1)c1ccc(F)cc1 | 73 | 0.6 | 32 | 166* | 40 | -76 | 200* | 107 | 102
CC(C)Nc1nnc(SCC(=O)Nc2ccc3c(c2)C(=O)c2ccccc2C3=O)s1 | 101 | 0.9 | 1 | 127 | 8 | -30 | . | . | .
CC1(C(=O)OCc2cc(=O)n3cc(Br)ccc3n2)CC1(Cl)Cl (stereo not given) | 96 | 0.9 | 7 | 161* | 7 | -67 | 168* | 124 | 100
O=C(NC(=S)Nc1ccccn1)c1ccc([N+](=O)[O-])cc1 | 102 | 0.4 | -5 | 182* | 59* | -92 | 191* | 128 | 107
CCCCC(c1nnnn1CS(=O)(=O)c1ccc(C)cc1)N1CCN(C)CC1 (stereo not given) | 103 | 1 | -1 | 102 | -5 | -4 | . | . | .
COc1ccc(Cn2c(C3CC3)nc3ccc(NC(=O)c4ccco4)cc3c2=O)cc1 | 99 | 1.1 | 9 | 152* | -7 | -56 | 183* | 133 | 140*
CCOCCCNC(=O)CN(c1cc([N+](=O)[O-])ccc1OC)S(C)(=O)=O | 97 | 1.1 | 10 | 97 | -10 | 1 | . | . | .
Clc1ccc(-c2nnc(-c3ccccc3Cl)o2)cc1 | 67 | 0.3 | 40 | 161* | 74* | -67 | 218* | 123 | 95
CCOC(=O)CC(=O)Nc1nnc(C(C)C)s1 | 98 | 1.1 | 6 | 152* | -6 | -58 | 112 | 103 | 102
